Experimental data as given in PMC7610535 (Nature chemical biology, 2020).
Residue numbers refer to the chain shown, from its start.

What was measured:
AURORA-A = target: T1, AURORA-A (Homo sapiens, UniProt O14965); assay: Quantitative SILAC mass spectrometry: AURORA-A level in MV4-11 cells; type: cell-based; settings: 0.1 µM, 6 hours
T1 sequence (O14965 1-403): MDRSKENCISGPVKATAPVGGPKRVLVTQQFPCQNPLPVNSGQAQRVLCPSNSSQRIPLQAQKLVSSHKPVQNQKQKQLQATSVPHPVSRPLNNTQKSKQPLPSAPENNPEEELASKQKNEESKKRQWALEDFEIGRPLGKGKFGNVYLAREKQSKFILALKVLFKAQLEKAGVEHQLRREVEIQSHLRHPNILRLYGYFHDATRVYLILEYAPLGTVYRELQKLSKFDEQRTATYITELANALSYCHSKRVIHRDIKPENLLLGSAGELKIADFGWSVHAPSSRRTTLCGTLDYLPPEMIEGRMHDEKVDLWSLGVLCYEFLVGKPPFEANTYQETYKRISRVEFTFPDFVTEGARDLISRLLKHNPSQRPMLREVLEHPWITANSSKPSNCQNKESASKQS

AURORA-A^T217D = target: T2, AURORA-A^T217D (Homo sapiens, UniProt O14965, T217D); assay: Immunoblot of HA-tagged AURORA-A^T217D in IMR5 cells; type: cell-based; settings: 24 hours
T2 sequence (O14965 1-403 T217D): T1 sequence (O14965 1-403) with T217D
Outline: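 IMR5 cells expressing HA-tagged AURORA-A T217D or wild-type AURORA-A were exposed to graded concentrations for 24 h. RIPA lysates (20 min, 4 °C) were cleared and BCA-quantified. Equal protein was resolved by Bis-Tris PAGE and transferred to PVDF. Membranes were blocked 1 h in 5% milk/TBS-T and probed for HA-tagged AURORA-A overnight at 4 °C.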

AURORA-A^K162R = AURORA-A^K162R (Homo sapiens, UniProt O14965+Q96SW2, I57V/K162R); assay: Immunoblot of HA-tagged kinase-dead AURORA-A^K162R; type: cell-based; settings: 1 µM, 18 hours
AURORA-A^P191W = target: T3, AURORA-A^P191W (Homo sapiens, UniProt O14965, P191W); assay: HiBiT assay of AURORA-A^P191W in MV4-11 cells; type: cell-based; settings: 6 hours
T3 sequence (O14965 1-403 P191W): T1 sequence (O14965 1-403) with P191W
Outline: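 HiBiT-tagged wild-type or mutant AURORA-A was expressed stably in MV4-11 cells (infected twice, 24 h apart, selected 72 h after infection). Cells were exposed to serial dilutions of the test compound for 6 h and lysed with lytic detection reagent containing the LgBiT fragment. Luminescence was then read. DC50 and DCmax were derived from the concentration–response data.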

[1] = target: AURORA-A/CEREBLON(TBD) complex (Homo sapiens, UniProt O14965+Q96SW2); assay: Isothermal titration calorimetry, ternary complex; type: binding
Chain of AURORA-A/CEREBLON(TBD) complex (Q96SW2 320-428, one chain of several): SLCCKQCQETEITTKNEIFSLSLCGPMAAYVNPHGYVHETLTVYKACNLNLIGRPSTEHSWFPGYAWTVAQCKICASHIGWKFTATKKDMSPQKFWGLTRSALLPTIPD

Chain of AURORA-A^K162R (O14965 whole entry I57V/K162R): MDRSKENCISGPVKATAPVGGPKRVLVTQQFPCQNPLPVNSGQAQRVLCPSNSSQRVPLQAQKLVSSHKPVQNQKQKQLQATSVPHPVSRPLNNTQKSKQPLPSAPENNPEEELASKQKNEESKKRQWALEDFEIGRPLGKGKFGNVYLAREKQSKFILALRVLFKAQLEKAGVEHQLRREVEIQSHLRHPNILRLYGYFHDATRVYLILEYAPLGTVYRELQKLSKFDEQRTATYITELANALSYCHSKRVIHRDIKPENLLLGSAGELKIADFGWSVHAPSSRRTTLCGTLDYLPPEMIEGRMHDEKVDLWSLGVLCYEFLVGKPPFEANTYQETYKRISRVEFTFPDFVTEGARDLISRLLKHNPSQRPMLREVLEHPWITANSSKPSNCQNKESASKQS
Chain of AURORA-A^K162R (Q96SW2 whole entry): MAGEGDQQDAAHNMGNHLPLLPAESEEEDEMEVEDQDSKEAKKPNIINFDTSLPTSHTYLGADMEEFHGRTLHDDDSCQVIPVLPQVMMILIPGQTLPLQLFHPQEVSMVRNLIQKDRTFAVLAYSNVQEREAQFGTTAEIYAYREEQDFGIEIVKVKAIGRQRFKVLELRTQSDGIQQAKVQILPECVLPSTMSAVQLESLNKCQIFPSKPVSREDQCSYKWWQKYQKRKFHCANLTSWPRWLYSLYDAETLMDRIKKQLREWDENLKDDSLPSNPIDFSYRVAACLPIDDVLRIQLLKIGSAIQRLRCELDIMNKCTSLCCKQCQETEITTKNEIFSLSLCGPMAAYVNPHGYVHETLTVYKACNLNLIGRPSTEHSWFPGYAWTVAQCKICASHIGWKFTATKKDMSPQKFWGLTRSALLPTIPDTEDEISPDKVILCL
Chain of AURORA-A^K162R (Q16531 whole entry partner): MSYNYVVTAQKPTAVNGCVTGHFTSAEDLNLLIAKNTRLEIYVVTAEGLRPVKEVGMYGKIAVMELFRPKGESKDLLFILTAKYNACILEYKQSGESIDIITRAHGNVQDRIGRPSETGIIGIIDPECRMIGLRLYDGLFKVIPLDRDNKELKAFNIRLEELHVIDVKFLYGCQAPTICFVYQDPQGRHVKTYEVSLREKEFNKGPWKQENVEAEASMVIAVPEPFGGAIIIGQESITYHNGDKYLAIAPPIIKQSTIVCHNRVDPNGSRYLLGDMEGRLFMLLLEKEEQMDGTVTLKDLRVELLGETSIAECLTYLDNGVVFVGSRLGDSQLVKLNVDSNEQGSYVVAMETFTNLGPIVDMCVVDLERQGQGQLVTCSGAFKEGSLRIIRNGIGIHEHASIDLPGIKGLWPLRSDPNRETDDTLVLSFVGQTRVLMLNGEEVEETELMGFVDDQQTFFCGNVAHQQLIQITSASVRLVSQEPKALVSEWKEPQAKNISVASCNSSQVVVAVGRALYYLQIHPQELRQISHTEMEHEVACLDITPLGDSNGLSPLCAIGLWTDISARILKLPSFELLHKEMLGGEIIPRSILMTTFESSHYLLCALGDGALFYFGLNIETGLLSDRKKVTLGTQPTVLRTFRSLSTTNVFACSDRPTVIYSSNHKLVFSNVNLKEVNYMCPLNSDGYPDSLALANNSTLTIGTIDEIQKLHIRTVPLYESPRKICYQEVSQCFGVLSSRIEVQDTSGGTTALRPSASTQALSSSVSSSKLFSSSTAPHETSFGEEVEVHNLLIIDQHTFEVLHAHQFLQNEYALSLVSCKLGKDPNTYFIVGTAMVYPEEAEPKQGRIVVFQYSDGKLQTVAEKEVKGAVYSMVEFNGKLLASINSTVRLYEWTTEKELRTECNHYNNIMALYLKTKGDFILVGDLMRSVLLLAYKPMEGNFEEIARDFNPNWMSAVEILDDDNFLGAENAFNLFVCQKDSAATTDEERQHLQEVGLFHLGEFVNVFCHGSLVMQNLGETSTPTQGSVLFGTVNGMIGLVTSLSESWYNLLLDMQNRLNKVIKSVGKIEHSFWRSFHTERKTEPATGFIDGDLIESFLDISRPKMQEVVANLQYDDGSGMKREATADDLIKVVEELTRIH

COc1cc(Nc2ncc3c(n2)-c2ccc(Cl)cc2C(c2c(F)cccc2OC)=NC3)ccc1C(=O)NCCOCCOCCNC(=O)COc1cccc2c1C(=O)N(C1CCC(=O)NC1=O)C2=O (stereo not drawn) [JB170]
decrease of AURORA-A levels compared to alisertib-treated cells (AURORA-A): 73% | decrease of AURORA-A levels compared to untreated cells (AURORA-A): 57% | JB170-mediated depletion of AURORA-A^T217D (AURORA-A^T217D): largely abrogated | depletion of AURORA-A^K162R (AURORA-A^K162R): depleted by JB170 to a similar degree as the unmutated protein | JB170-mediated depletion of AURORA-A^P191W (AURORA-A^P191W): abolished JB170-mediated depletion | Kd [1]: 183 nM
